hERG protect: shields human hERG channel from block by proarrhythmic agents; actives 0.51% (n = 310,000); activation (rescue from dofetilide block), less the hit threshold, % at 10 µM; CHO-hERG, FluxOR thallium flux, dofetilide IC70 present;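 active = activation above the mean of controls blocked by dofetilide plus 5 SD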;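 also: thallium influx through hERG after potassium depolarization seen as dye fluorescence rise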
KCNQ1 pot: potentiates or activates the human KCNQ1 potassium channel | P51787 | CHO-K1 KCNQ1, thallium flux FluxOR fluorescence; active compounds read high | B-score at 10 µM | actives 0.35% (n = 310,000);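 active = fluorescence ratio B-score, a plate-corrected score, at least three library SD, with initial intensity B-score within 5 SD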
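Assay system: stable KCNQ1 CHO-K1 line; medium: assay buffer, equal DMSO in all wells; timing: 90 min dye loading and 20 min compound exposure, both at room temperature; technique: kinetic FluxOR thallium fluorescence, 10-s 1-Hz baseline, 110-s post-stimulus read; read-out basis: B score of baseline-normalized fluorescence ratio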
KCNQ1 inh: blocks the human KCNQ1 potassium channel | CHO-K1 KCNQ1, FluxOR thallium flux fluorescence; active compounds read high | B-score at 10 µM | actives 1.3% (n = 310,000) | P51787;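 active = compounds whose thallium flux B-score, printed positive for inhibition, exceeds three library SD while starting fluorescence stays within three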;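 also: channel opened by potassium depolarization with thallium stimulus after 20 min compound exposure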
KCNK9 block: human KCNK9 channel inhibition; Q9NPC2; HEK293 KCNK9, FluxOR thallium flux fluorescence; active compounds read low; B-score at 10 µM; actives 1.2% (n = 310,000);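 active = ratio B-score over 3 SD below the library mean, with starting fluorescence within 5 SD of its mean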;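 also: negative B-score means less thallium flux so channel inhibition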
Target sequence (Q9NPC2 whole entry, looked up): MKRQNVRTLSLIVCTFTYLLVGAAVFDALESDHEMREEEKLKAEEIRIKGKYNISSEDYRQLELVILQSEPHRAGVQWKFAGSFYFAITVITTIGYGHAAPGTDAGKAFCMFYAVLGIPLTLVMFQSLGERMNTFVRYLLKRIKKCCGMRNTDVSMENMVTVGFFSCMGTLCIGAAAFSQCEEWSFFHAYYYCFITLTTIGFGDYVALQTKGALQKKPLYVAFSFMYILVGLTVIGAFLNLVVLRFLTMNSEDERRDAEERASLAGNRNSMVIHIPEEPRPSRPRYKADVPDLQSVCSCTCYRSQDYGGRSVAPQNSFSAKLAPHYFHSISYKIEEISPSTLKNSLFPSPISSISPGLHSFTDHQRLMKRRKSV
KCNK3 block: human KCNK3 channel inhibition, primary screen. O14649. CHO-KCNK3 thallium flux, FluxOR fluorescence; active compounds read low. B-score at 10 µM. actives 0.84% (n = 340,000). AID 602410;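 active = B-score under library mean minus 4 SD, starting fluorescence ratio at most library mean plus 5 SD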;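 also: more negative B-score means stronger inhibition of thallium flux through KCNK3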
Kir21 inh: Kir2.1 (mouse) channel inhibition; P35561; B-score at 10 µM; actives 0.85% (n = 310,000); HEK293-Kir2.1, FluxOR thallium flux fluorescence; active compounds read low;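 active = fluorescence ratio B-score at or below minus 3 SD of library scores, with starting-brightness B-score within 2 SD, cut at about -4.2 in these data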;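 also: channel flux triggered by added potassium and thallium sulfate stimulus; B-score of peak minus minimum fluorescence over baseline after thallium stimulus; more negative B-score means stronger Kir2.1 block with less thallium influx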
KCNK9 inh conf: human KCNK9 inhibitor confirmation. shares compounds with KCNK9 block. HEK293 KCNK9 cells, FluxOR thallium flux fluorescence. inhibition, % at 10 µM. actives 43% (n = 4,900). AID 492992;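 active = thallium signal inhibited by more than 5 SD of the compound-free buffer control wells, on both duplicate plates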;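 also: 0% = assay buffer control wells without compound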
Kir21 sel: selectivity of KCNK9 modulators against mouse Kir2.1 | actives 4% (n = 4,900) | Kir2.1 cells, FluxOR thallium flux fluorescence | inhibition, % at 10 µM | shares compounds with KCNK9 block | AID 492993;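 active = thallium signal drop more than 5 SD beyond the mean of the no-compound control wells, seen in both duplicate plates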;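 also: signal is fluorescence rise after thallium addition divided by baseline fluorescence; plate controls were assay buffer only for no effect and full block by chlorpromazine control for full effect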
KCNK9 uninduced: second check of KCNK9 modulator effects in non-induced HEK293 cells; shares compounds with KCNK9 block; AID 492997; inhibition, % at 10 µM; actives 40% (n = 4,900); FluxOR thallium flux;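 active = thallium signal drop beyond 5 SD of the untreated control mean, on both duplicate plates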;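 also: plate controls were buffer only IC0 wells for no effect and SID17386958 at its maximal inhibitory level for full effect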
Starred values were filed as active, the others as inactive; i = inactive; · = no result given. This is a sample that favours compounds with a hit; in the whole collection about 3.8% have one here.

SMILES	hERG protect	KCNQ1 pot	KCNQ1 inh	KCNK9 block	KCNK3 block	Kir21 inh	KCNK9 inh conf	Kir21 sel	KCNK9 uninduced
COC(=O)C(C)Oc1cc(C)ccc1COc1ccc(-n2nc(C)n(C(F)F)c2=O)cc1 (stereo unspecified)	-8	i	i	i	i	0.35	i	i	i
O=C(O)c1ccc(NC(=O)c2ccccc2NC(=O)c2cccc(F)c2)cc1	-3	i	i	i	i	0.66	·	·	·
O=S(=O)(c1cccc(NC(=S)N2CCN(c3cccc(Cl)c3)CC2)c1)C(F)F	-10	i	i	i	i	-0.32	·	·	·
COc1ccccc1-c1ocnc1C(=O)N1CCN(S(=O)(=O)c2ccc(NC(C)=O)cc2)CC1	-2	i	i	i	i	0.29	·	·	·
Cc1ccc(CN2CCN(/N=C/c3cccnc3)CC2)cc1	-7	i	i	i	i	-0.3	·	·	·
CCC(CO)n1c(SCc2cc(=O)oc3cc(C)ccc23)nc2ccccc2c1=O (stereo unspecified)	-9	i	i	-12*	i	0.2	53%*	i	26%*
Cc1ccc(S(=O)(=O)N(C)C)cc1-n1c(SCC(=O)Nc2ccc(F)cc2)nc2ccccc2c1=O	-6	i	i	-9.7*	i	2	50%*	i	24%*
COc1ccc(NCc2nc3ccccc3n2CCOc2ccc(C)cc2)cc1	0	i	i	-11*	i	-0.86	70%*	48%*	52%*
COC(=O)c1ccccc1NC(=O)CS(=O)(=O)Cc1nc(-c2ccc(C)cc2)oc1C	-9	i	i	i	i	0.75	·	·	·
O=C(Cn1ccc2ccccc2c1=O)NCCC(=O)Nc1ccc(F)cc1F	-5	i	i	i	i	-1.3	·	·	·
COC(=O)C1=C(C(=O)OC)SC(=C2C(=S)C(C)(C)N(C(=O)CC(C)C)c3ccccc32)S1	-13	i	i	-11*	i	-1.3	26%*	i	32%*
Cc1ccc(/C=C/C(=O)N2CCc3ccccc3C2)cc1	-8	i	i	i	i	0.97	·	·	·
Cc1noc(C)c1S(=O)(=O)N(C)CC(=O)Nc1ccc(F)cc1	-2	i	i	-11*	i	0.02	i	i	i
CCOC(=O)c1c(C)oc2cc(Br)c(OC(C)C(=O)OCC)cc12 (stereo unspecified)	-19	i	i	i	i	-0.77	i	i	i
Clc1ccc(-c2nnsc2SCc2ccccc2)cc1	-8	i	i	-11*	i	0.03	i	i	44%*
CCN(CC)CCNC(=O)c1sc2nc(-c3ccccc3)cn2c1C	-7	i	i	i	i	-0.59	·	·	·
Cc1ccc(-c2nc(NC(=O)CSc3ncn[nH]3)ns2)cc1	-4	i	i	i	i	-1.6	·	·	·
CN(CC(=O)Nc1cccc(F)c1)CC(=O)Nc1cc(S(=O)(=O)N2CCOCC2)ccc1Cl	·	·	·	·	i	·	·	·	·
Cc1ccc(S(=O)(=O)c2ccc([N+](=O)[O-])cn2)cc1	-22	i	i	i	i	-2.8	·	·	·
C=CCn1cnc2scc(-c3ccc(C)c(C)c3)c2c1=O	-4	i	i	i	i	-1	i	i	i
CC(C)(C)N1C(=O)[C@H]2[C@@H](c3ccc(Br)cc3)N3C(=O)N(c4cccc(Cl)c4)C(=O)[C@@]3(Cc3ccccc3)[C@H]2C1=O	-5	i	i	-8.4*	i	-0.55	i	i	26%*
COc1ccc(/C=C2\CCC/C(=C\c3ccc(OC)c(OC)c3OC)C2=O)c(OC)c1OC	-3	i	i	i	i	-0.12	i	i	i
